Source: ChEMBL document CHEMBL1914305, “Synthesis and structure-activity evaluation of isatin-β-thiosemicarbazones with improved selective activity toward multidrug-resistant cells expressing P-glycoprotein” (J Med Chem, 2011)
Each block holds one molecule with its values, some of them ahead of it. Calls of active or inactive are those of the source. The rule behind the calls is not given here.

How the values were obtained:
[1] = Cytotoxicity against human KB-3-1 cells after 72 hrs by MTT assay; format: functional, cell-based; conditions: KB 3-1, 72 h
In short: (§1)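 Grown in DMEM with 10% FBS. MTT assay: 4000 cells/well, 24 h settling, serial dilutions of drug, 72 h at 37 °C in 5% CO2. MTT in IMDM 4 h, then acidified ethanol 15 min, A570 with 690 nm background. Three experiments in triplicate. KB-V1-R comes from KB-V1 grown long-term drug-free.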

[2] = Selectivity ratio of IC50 for human KB-3-1 cells to IC50 for human KBV1 cells selected at 1 ug/mL vinblastine; format: functional
In short: (§2)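 Selectivity ratio: IC50 in the parental or empty-vector cells divided by IC50 in the P-gp-expressing cells (KB-V1, or ABCB1-transfected LLC-PK1). MTT assay: 4000 cells/well established for 24 h, then 72 h exposure to serially diluted drug at 37 °C, 5% CO2. MTT for 4 h, acidified ethanol lysis, A570 corrected at A690. IC50 is the concentration giving 50% of untreated absorbance, from at least three experiments.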

[3] = Cytotoxicity against vinblastine-selected human KBV1 cells after 72 hrs by MTT assay; format: functional, cell-based; conditions: KB-V1, 72 h
In short: as §1, with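 “background. IC50 is the concentration reducing absorbance to 50% of untreated control.” for “background.”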

[4] = Cytotoxicity against P-gp expressing human KBV1 cells after 72 hrs by MTT assay in presence of 100 nM TQR; conditions: KB-V1, 72 h
[5] = Selectivity ratio of IC50 for pig LLC-PK1 cells transfected with empty vector to IC50 for pig LLC-PK1 cells; format: ADME, cell-based, Sus scrofa; conditions: read-out: Ratio IC50; in short: as §2
[6] = Aqueous solubility of the compound; format: physicochemical; conditions: buffer
KB-V1 = test: Cytotoxicity against P-gp expressing human KBV1 cells after 72 hrs by MTT assay in presence of 4 uM P-gp substrate Rh123; format: functional, cell-based
LLC-PK1 [7] = test: Cytotoxicity against pig LLC-PK1 cells after 72 hrs by MTT assay; format: cell-based; conditions: Sus scrofa, LLC-PK1, 72 h
In short: (§3)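 LLC-PK1 empty-vector lines grown in M199 with 10% FBS; transfected lines also in 0.5 mg/mL G418. MTT assay: 4000 cells/well for 24 h, then serially diluted drug for 72 h at 37 °C, 5% CO2. MTT 4 h, acidified ethanol, A570 minus 690 nm. IC50 is 50% of untreated absorbance. Triplicate wells, three experiments.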

NCI-H460 [8] = test: Cytotoxicity against ABCG2-expressing human H460 cells at 10 uM after 72 hrs by MTT assay; format: functional, cell-based
[9] = Cytotoxicity against P-gp-negative human KB-3-1 cells after 72 hrs by MTT assay in presence of 100 nM TQR; conditions: KB 3-1, 72 h
[10] = Cytotoxicity against P-gp expressing human KBV1 revertant cells after 72 hrs by MTT assay; format: functional, cell-based; conditions: KB-V1, 72 h, in the assay text read “P-gp-negative” for “P-gp expressing”
In short: as §1, with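 “background. IC50 is the concentration reducing absorbance to 50% of untreated control.” for “background.”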

NCI-H460 [11] = test: Cytotoxicity against ABCG2-expressing human H460 cells at 10 to 20 uM after 72 hrs by MTT assay in presence of ABCG2 substrate 5 uM mitoxantrone; format: functional, cell-based
LLC-PK1 [12] = test: Cytotoxicity against pig LLC-PK1 cells transfected with empty vector after 72 hrs by MTT assay; format: cell-based; conditions: Sus scrofa, LLC-PK1, 72 h; in short: as §3

SMILES: O=C1Nc2ccccc2/C1=N/NC(=S)Nc1ccc(Cl)cc1
IC50 [1]: 13.4 µM
Ratio IC50 [2]: 2.7
IC50 [3]: 4.99 µM

SMILES: CC(C)c1ccc(NC(=S)N/N=C2\C(=O)Nc3ccccc32)cc1
IC50 [1]: 9.11 µM
Ratio IC50 [2]: 8.4
IC50 [3]: 1.09 µM

SMILES: CCCCNC(=S)N/N=C1\C(=O)Nc2ccccc21
IC50 [1]: 10.9 µM
Ratio IC50 [2]: 1.9
IC50 [3]: 5.69 µM

SMILES: O=C1Nc2ccccc2/C1=N/NC(=S)NC12CC3CC(CC(C3)C1)C2
IC50 [1]: 3.16 µM
Ratio IC50 [2]: 3.1
IC50 [3]: 1.02 µM

solubility [6]: < 0.2 µg/mL
SMILES: O=C1Nc2ccccc2/C1=N/NC(=S)Nc1ccc([N+](=O)[O-])cc1
IC50 [4]: 6.35 µM
selectivity ratio [5]: 6.4
IC50 [1]: 15.6 µM
Ratio IC50 [2]: 8.3
Activity (KB-V1): Active
IC50 (LLC-PK1 [7]): 4.46 µM
Activity (NCI-H460 [8]): Active
IC50 [9]: 10 µM
IC50 [10]: 7.21 µM
Activity (NCI-H460 [11]): Active
IC50 [3]: 2.07 µM
IC50 (LLC-PK1 [12]): 28.4 µM

SMILES: O=C1Nc2ccccc2/C1=N/NC(=S)Nc1cccc(Cl)c1
IC50 [1]: 1.87 µM
Ratio IC50 [2]: 2.9
IC50 [3]: 0.64 µM

SMILES: Cc1ccc(NC(=S)N/N=C2\C(=O)Nc3ccccc32)cc1
IC50 [1]: 24 µM
Ratio IC50 [2]: 9.2
IC50 [3]: 2.6 µM

SMILES: CNC(=S)N/N=C1\C(=O)Nc2ccccc21
IC50 [1]: 35.3 µM
Ratio IC50 [2]: 1.8
IC50 [3]: 19.4 µM
